FLuc inh counter: Photinus pyralis luciferase inhibition counter-screen | inhibition, % at 10 µM | 200,000 compounds, 1.5% hits | P08659 | ATPLite firefly luciferase biochemical luminescence, 10 min;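 active = inhibition above about 50% when tested at 10 µM, limit read from the data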
Target sequence (P08659 whole entry, looked up): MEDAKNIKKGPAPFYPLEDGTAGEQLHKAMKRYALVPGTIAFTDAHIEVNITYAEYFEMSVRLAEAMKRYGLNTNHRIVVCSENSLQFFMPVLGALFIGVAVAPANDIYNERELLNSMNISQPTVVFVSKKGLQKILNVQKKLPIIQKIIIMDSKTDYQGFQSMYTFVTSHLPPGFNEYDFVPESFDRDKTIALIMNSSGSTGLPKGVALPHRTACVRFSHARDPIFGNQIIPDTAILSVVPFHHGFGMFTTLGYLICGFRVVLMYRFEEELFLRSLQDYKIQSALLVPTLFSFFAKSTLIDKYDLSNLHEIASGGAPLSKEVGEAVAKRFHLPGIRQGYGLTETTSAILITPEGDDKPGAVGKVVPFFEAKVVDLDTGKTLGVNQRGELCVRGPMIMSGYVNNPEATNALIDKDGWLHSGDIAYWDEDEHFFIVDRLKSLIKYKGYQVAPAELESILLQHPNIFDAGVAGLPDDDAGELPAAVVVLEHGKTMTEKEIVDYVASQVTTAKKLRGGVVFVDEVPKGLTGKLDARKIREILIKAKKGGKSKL
FLuc act counter: affects firefly luciferase, flagging false hits in luciferase stimulation screens; 200,000 tested, under 10 active; ATPlite luciferase biochemical, luminescence, 10 min; 0 = ATP-free wells, 1 = DMSO control; AID 1027; activation factor at 10 µM; P08659;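 active = luciferase activation factor, scaled between plate controls, of at least 2 with compound at 10 µM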
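Material: Luciferase/luciferin reagent mix | Doses: Test compounds dosed from 2 mM stocks in 100% DMSO | Timing: 10 min incubation after luciferase reagent addition, room temperature | Measured by: Luminescence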
TRAIL sens C8: sensitizes caspase-8 expressing cells to TRAIL. NB7+C8 cells + TRAIL, ATPlite viability luminescence. inhibition (viability loss, TRAIL sensitization), % at 10 µM. 360,000 compounds, 1% hits. AID 624354;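 active = compounds causing at least 50% loss of cell viability in the single-dose screen, relative to plate controls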
HSP90 refold inh: blocks HSP90-mediated luciferase refolding in reticulocyte lysate; Rabbit reticulocyte lysate, luciferase refolding luminescence, 3 h; inhibition, % at 5.6 µM; 290,000 compounds, 0.91% hits;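 active = inhibition above the screen-wide mean plus 3 SD, computed separately per campaign, cut at about 16% in these data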;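 note: 0% = DMSO wells and 100% = 60 µM geldanamycin wells; inhibitors lower the luminescence because luciferase stays unfolded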
PPC-1+TRAIL kill: compounds killing PPC-1 cancer cells with TRAIL present (potentiator screen, no TRAIL-free arm); cell killing (% activity), % at 4 µM or 5 µM; PPC-1 cells + TRAIL, ATPLite viability luminescence; 220,000 compounds, 0.41% hits;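 active = cell killing above 50% in the first pass at 4 µM, then a duplicate retest at 5 µM averaging 50% or more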;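 note: plate controls were cells with TRAIL plus DMSO for no effect and medium-only wells lacking cells for full effect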
Starred values were filed as active, the others as inactive. Most compounds without a hit are left out; they make up all but 2% or so of the library.

Screening Cc1[nH]n(-c2ccccc2)c(=O)c1N=Nc1ccc2c(c1)OCCO2 returned FLuc inh counter 22.6, FLuc act counter 0.8, TRAIL sens C8 12.6, HSP90 refold inh -1.2 and PPC-1+TRAIL kill 1.0.
`COc1ccc(-c2cn3cc(Cl)ccc3n2)cc1OC` gave FLuc inh counter 26.7, FLuc act counter 0.7, TRAIL sens C8 10.3, HSP90 refold inh 8.6 and PPC-1+TRAIL kill 6.7.
For O=C(CC[C@H]1O[C@@H](n2ccc(=O)[nH]c2=O)[C@H](O)[C@@H]1O)N[C@H](Cc1ccccc1)C(=O)NCCCc1ccccc1 the results were TRAIL sens C8 -0.1.
O=C(N/N=C/c1ccccc1)c1ccc2c(c1)OCO2 was read as TRAIL sens C8 56.2* and HSP90 refold inh 16.1*.
Clc1ncnc2c1oc1ccccc12 was read as FLuc inh counter -5.3, FLuc act counter 1.1, TRAIL sens C8 64.6*, HSP90 refold inh -2.0 and PPC-1+TRAIL kill 11.3.
`Cn1c(NC(=O)c2ccc(F)cc2)nc2ccccc21` gave TRAIL sens C8 64.3* and HSP90 refold inh 0.1.
Screening COc1ccc(C(=O)COC(=O)c2cnc(C)cn2)cc1OC returned TRAIL sens C8 -0.1.
For CCOC(=O)c1ccc(NC(=O)c2nc[nH]c2C(=O)NCCNC(=O)c2[nH]cnc2C(=O)Nc2ccc(C(=O)OCC)cc2)cc1 the results were TRAIL sens C8 92.3*.
Screening CCC(c1nc2ccccc2[nH]1)n1c(=O)c(-c2ccccc2)nc2ccccc21 (stereo not drawn) returned TRAIL sens C8 -16.2.
For O=C(NN=Cc1ccccc1Cl)c1ccccc1 the results were TRAIL sens C8 45.0.
`c1ccc2cc(OCc3nc4ccccc4[nH]3)ccc2c1` gave FLuc inh counter 72.8*, FLuc act counter 0.3, TRAIL sens C8 37.1, HSP90 refold inh 4.9 and PPC-1+TRAIL kill 22.2.
COc1cccc2sc(Nc3nnc(-c4cccs4)o3)nc12 was read as FLuc inh counter 56.3*, FLuc act counter 0.4, TRAIL sens C8 32.3, HSP90 refold inh 4.0 and PPC-1+TRAIL kill 26.2.
For O=C(CC[C@H]1O[C@@H](n2ccc(=O)[nH]c2=O)[C@H](O)[C@@H]1O)N[C@H](Cc1ccccc1)C(=O)NCC1CCCO1 (stereo partly drawn) the results were TRAIL sens C8 -27.3.
Screening COc1ccc(/C=N\NC(=O)C2CCCC2)cc1Br returned TRAIL sens C8 12.9 and HSP90 refold inh -0.8.
`O=C1N/C(=C\c2ccc(O)cc2)C(=O)c2ccccc21` gave FLuc inh counter 93.1*, FLuc act counter 0.1, TRAIL sens C8 24.6, HSP90 refold inh 9.1 and PPC-1+TRAIL kill 7.9.
`COc1cc(/C=C/C(=O)OCN2C(=O)c3ccccc3C2=O)ccc1OC(F)F` gave TRAIL sens C8 -5.1 and HSP90 refold inh -3.8.
`N/C(=N\OC(=O)c1ccccc1Cl)c1cccnc1` gave FLuc inh counter 83.4*, FLuc act counter 0.2, TRAIL sens C8 68.7*, HSP90 refold inh -1.5 and PPC-1+TRAIL kill 29.0.
`COCCOCCn1c(CCCO)nc2ccccc21` gave FLuc inh counter -7.7, FLuc act counter 1.1, TRAIL sens C8 2.0, HSP90 refold inh 1.8 and PPC-1+TRAIL kill 9.1.
Screening Cc1ccc(NC(=O)ON=C2CCCC2)cc1 returned FLuc inh counter 61.7*, FLuc act counter 0.4, TRAIL sens C8 8.4, HSP90 refold inh 6.0 and PPC-1+TRAIL kill -6.7.
For COc1ccc(S(=O)(=O)NC(=O)C2(C)CCN2C(=O)Cc2ccc(C(C)(C)C)cc2)cc1 (stereo not drawn) the results were TRAIL sens C8 5.9.
CC1=NN(c2ccccc2)C(=O)/C1=C\C=C\c1ccccc1 was read as TRAIL sens C8 -1.2, HSP90 refold inh 1.0 and PPC-1+TRAIL kill 7.7.
For CC(C)c1ccc(/C=c2\sc3n(c2=O)C(N)=C(C#N)C(c2ccc(C(C)C)cc2)C=3C(N)=O)cc1 (stereo not drawn) the results were TRAIL sens C8 62.8*.
`CCC(=O)Nc1ccc(NC(=O)c2ccco2)cc1` gave FLuc inh counter 38.3, FLuc act counter 0.6, TRAIL sens C8 56.6*, HSP90 refold inh -0.3 and PPC-1+TRAIL kill 28.9.
`O=C(NC1CCCCC1)C(C1CC1)n1c(=O)c(-c2cc3ccccc3[nH]2)nc2ccccc21` (stereo not drawn) gave TRAIL sens C8 7.9.
For CCS(=O)(=O)c1ccc(N=Nc2ccc(O)c3ncccc23)c(OC)c1 the results were FLuc inh counter 9.6, FLuc act counter 0.9, TRAIL sens C8 70.0*, HSP90 refold inh 3.6 and PPC-1+TRAIL kill -11.1.
For COc1ccc(C(Sc2ccccc2)c2ccccc2)cc1OC (stereo not drawn) the results were TRAIL sens C8 6.6.
Screening COc1ccc(C(=O)NNC(=O)CSc2nnc(COc3ccccc3OC)n2C)cc1 returned FLuc inh counter -1.0, FLuc act counter 1, TRAIL sens C8 0.9, HSP90 refold inh 0.8 and PPC-1+TRAIL kill 2.6.
`COc1ccc2nc(-c3ccc(F)cc3)sc2c1` gave TRAIL sens C8 65.0*.
For COc1ccc(-c2nc(-c3ccccn3)ncc2S(C)(=O)=O)cc1 the results were FLuc inh counter -8.7, FLuc act counter 1.1, TRAIL sens C8 -6.9, HSP90 refold inh 2.5 and PPC-1+TRAIL kill -11.5.
`Cn1nc(C2CC2)cc1NC(=O)C1(C)CCN1C(=O)Cc1ccc(-c2ccccc2)cc1` (stereo not drawn) gave TRAIL sens C8 18.8.
Screening CCOc1ccc(NC2=CC(=O)C(=O)c3ccccc32)cc1 returned TRAIL sens C8 74.1*.
For O=C(O)Cc1c(C(=O)O)[nH]c2ccc(C(=O)O)cc12 the results were TRAIL sens C8 -4.9, HSP90 refold inh 3.6 and PPC-1+TRAIL kill 28.6.
`O=S1(=O)CC(c2ccccc2)=NN=C(c2ccccc2)C1` gave TRAIL sens C8 74.6*.
COc1ccc(Cc2c(C3CCCCC3)nc3cc(C)c(Br)c(C)n23)c(C)c1 was read as TRAIL sens C8 4.0.
`N/C(=N\OC(=O)CCC1CCCC1)c1ccccn1` gave FLuc inh counter 84.2*, FLuc act counter 0.2, TRAIL sens C8 -1.0, HSP90 refold inh 2.7 and PPC-1+TRAIL kill 8.1.
For COc1ccc(-c2nc(N/N=C(\C)c3ccc(O)cc3)c3ccccc3n2)cc1 the results were TRAIL sens C8 59.3*, HSP90 refold inh 2.6 and PPC-1+TRAIL kill 44.5.
Screening CN1C=C/C(=C\c2cc[n+](C)c3ccccc23)c2ccccc21 returned FLuc inh counter 16.2, FLuc act counter 0.8, TRAIL sens C8 25.8 and HSP90 refold inh 16.6*.
Cc1ccc2nc(N(CCCN(C)C)C(=O)c3ccc(S(=O)(=O)N4CCc5ccccc5C4)cc3)sc2c1 was read as TRAIL sens C8 76.5* and HSP90 refold inh 0.8.
